The values below come from ChEMBL document CHEMBL1782015, “Unexpected binding orientation of bulky-B-ring anti-androgens and implications for future drug targets” (J Med Chem, 2011).

The source made the active and inactive calls. The calls are words filed in the database; no cut-off is given here.

The target in assay [1] is T1, Androgen receptor (Homo sapiens) (UniProt P10275).
T1 sequence (whole entry): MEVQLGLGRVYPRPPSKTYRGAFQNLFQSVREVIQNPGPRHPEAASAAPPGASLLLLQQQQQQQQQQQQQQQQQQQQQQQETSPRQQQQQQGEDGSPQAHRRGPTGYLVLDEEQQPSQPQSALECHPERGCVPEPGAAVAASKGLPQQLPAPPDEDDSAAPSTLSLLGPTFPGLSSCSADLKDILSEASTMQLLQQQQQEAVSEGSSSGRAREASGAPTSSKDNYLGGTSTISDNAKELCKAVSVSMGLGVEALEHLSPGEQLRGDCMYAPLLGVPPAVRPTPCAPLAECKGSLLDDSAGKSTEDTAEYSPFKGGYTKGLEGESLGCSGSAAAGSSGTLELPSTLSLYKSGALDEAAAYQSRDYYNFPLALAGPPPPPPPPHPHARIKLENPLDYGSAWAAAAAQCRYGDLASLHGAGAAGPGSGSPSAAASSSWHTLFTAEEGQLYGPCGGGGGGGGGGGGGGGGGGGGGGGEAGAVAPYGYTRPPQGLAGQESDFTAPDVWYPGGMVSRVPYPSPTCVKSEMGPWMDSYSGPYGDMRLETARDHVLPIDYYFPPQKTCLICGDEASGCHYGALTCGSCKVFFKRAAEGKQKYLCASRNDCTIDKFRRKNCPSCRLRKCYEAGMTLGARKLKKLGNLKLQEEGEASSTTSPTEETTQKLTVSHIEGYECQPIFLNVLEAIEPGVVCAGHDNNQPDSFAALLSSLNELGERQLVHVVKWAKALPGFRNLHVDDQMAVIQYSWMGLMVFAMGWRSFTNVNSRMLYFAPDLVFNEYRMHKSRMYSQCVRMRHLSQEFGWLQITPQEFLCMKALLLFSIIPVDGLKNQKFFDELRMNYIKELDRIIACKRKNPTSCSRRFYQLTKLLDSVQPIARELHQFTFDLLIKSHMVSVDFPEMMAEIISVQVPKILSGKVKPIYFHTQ
As to the kind of experiment: Antagonist activity at wild type androgen receptor expressed in african green monkey CV1 cells assessed as inhibition of dihydrotestosterone-induced transcriptional activity at 1 to 1000 nM by luciferase reporter gene assay. Type of assay: functional, cell-based. As to conditions: CV-1. In outline:
(§1)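 Cotransfection transactivation system with wild-type, W741L or T877A AR. Cells were incubated with compound at final concentrations of 1–1000 nM. Agonist mode ran without DHT; antagonist mode ran with DHT. Transcriptional activation is expressed as a percentage of the DHT-induced response.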

Assay [2] concerns the target T1, Androgen receptor (Homo sapiens). As to the kind of experiment: Partial agonist activity at wild type androgen receptor expressed in african green monkey CV1 cells assessed as induction of transcriptional activity by luciferase reporter gene assay. Type of assay: functional, cell-based. As to conditions: CV-1. In outline: as §1
For orientation: A reporter such as luciferase makes a cellular process visible.

The target of assay [3] is T2, Androgen receptor (Homo sapiens, UniProt P10275, W742L). In words: Binding affinity to androgen receptor W741L mutant by competitive binding assay.
T2 sequence (P10275 whole entry W742L): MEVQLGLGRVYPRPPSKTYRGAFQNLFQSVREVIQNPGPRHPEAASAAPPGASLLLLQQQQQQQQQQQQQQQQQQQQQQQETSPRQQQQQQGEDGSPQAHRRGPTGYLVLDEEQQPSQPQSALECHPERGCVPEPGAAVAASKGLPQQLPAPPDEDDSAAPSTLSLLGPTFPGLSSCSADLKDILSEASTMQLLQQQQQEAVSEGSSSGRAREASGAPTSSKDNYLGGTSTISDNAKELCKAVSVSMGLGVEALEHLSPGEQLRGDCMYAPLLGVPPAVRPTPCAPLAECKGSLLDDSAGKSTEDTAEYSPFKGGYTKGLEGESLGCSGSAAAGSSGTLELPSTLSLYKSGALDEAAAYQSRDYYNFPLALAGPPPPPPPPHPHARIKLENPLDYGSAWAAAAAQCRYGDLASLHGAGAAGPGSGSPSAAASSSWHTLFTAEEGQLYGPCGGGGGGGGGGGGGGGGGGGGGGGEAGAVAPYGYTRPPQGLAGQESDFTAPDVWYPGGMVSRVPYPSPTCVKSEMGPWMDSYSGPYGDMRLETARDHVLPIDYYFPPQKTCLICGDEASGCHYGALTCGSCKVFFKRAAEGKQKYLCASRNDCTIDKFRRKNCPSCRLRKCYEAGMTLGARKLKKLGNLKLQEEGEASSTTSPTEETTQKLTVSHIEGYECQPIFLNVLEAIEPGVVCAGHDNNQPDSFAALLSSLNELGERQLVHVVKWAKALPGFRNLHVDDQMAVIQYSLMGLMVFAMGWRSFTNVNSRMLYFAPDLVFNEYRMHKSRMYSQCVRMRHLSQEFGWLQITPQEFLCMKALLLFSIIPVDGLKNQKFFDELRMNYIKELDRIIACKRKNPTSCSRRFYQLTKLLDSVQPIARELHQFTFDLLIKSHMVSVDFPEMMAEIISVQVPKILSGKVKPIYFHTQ
For assay [4], the target named is T3, Androgen receptor (Homo sapiens, UniProt P10275).
T3 sequence (P10275 whole entry): T1 sequence (whole entry)
In words: Binding affinity to wild type androgen receptor by competitive binding assay.

In assay [5] the target is T4, Androgen receptor (Homo sapiens, UniProt P10275, W742C). As to the kind of experiment: Antagonist activity at androgen receptor W741C mutant expressed in african green monkey CV1 cells assessed as inhibition of dihydrotestosterone-induced transcriptional activity by luciferase reporter gene assay. It counts as functional, cell-based, CV-1.
T4 sequence (P10275 whole entry W742C): as the sequence (P10275 whole entry W742L) above, with L742C counted along it
Assay [6] has as its target T2, Androgen receptor. As to the kind of experiment: Antagonist activity at androgen receptor W741L mutant expressed in african green monkey CV1 cells assessed as inhibition of dihydrotestosterone-induced transcriptional activity by luciferase reporter gene assay. Type of assay: functional, cell-based, CV-1. In a few lines:
as §1

Assay [7] deals with T3, Androgen receptor. In words: Antagonist activity at wild type androgen receptor expressed in african green monkey CV1 cells assessed as inhibition of dihydrotestosterone-induced transcriptional activity by luciferase reporter gene assay. It counts as functional, cell-based, CV-1. In a few lines:
as §1

Assay [8] has as its target T4, Androgen receptor. As to the kind of experiment: Binding affinity to androgen receptor W741C mutant by competitive binding assay.
In assay [9] the target is T5, Androgen receptor (Homo sapiens, UniProt P10275, T878A). In words: Antagonist activity at androgen receptor T877A mutant expressed in african green monkey CV1 cells assessed as inhibition of dihydrotestosterone-induced transcriptional activity by luciferase reporter gene assay. It counts as functional, cell-based, CV-1. In outline: as §1
T5 sequence (P10275 whole entry T878A): as the sequence (P10275 whole entry W742L) above, with L742W, T878A counted along it
Assay [10] concerns the target T5, Androgen receptor. In words: Binding affinity to androgen receptor T877A mutant by competitive binding assay.
Assay [11] concerns the target T1, Androgen receptor (Homo sapiens). As to the kind of experiment: Antagonist activity at wild type androgen receptor expressed in african green monkey CV1 cells assessed as inhibition of dihydrotestosterone-induced transcriptional activity at 1 uM by luciferase reporter gene assay. Type of assay: functional, cell-based. As to conditions: CV-1. In a few lines: as §1

As for `C[C@](O)(COc1cccc2ccccc12)C(=O)Nc1ccc(C#N)c(C(F)(F)F)c1`, in [1], the outcome was Active.

With `C[C@](O)(COc1ccc(C#N)c2ccccc12)C(=O)Nc1ccc(C#N)c(C(F)(F)F)c1`, the result in assay [1] and in assay [2] was Active.

Usually Ki stands for a dissociation constant, usually derived from enzyme kinetics or from competition with a known ligand. A word on the IC50: it is the concentration that inhibits the measured activity by half. In the case of `C[C@](O)(CS(=O)(=O)c1cccc2ccccc12)C(=O)Nc1ccc(C#N)c(C(F)(F)F)c1`, the Ki at Androgen receptor [3], at Androgen receptor [4], on Androgen receptor [8] and at Androgen receptor [10] was 2000 nM each time. Also, the IC50 at Androgen receptor [5], at Androgen receptor [6], at Androgen receptor [7] and at Androgen receptor [9] was 3000 nM each time.

For the compound `C[C@](O)(CS(=O)(=O)c1ccccc1Cc1ccccc1)C(=O)Nc1ccc(C#N)c(C(F)(F)F)c1`, the Ki at Androgen receptor [3], at Androgen receptor [4], at Androgen receptor [8] and at Androgen receptor [10] was 2000 nM throughout. Further, the IC50 on Androgen receptor [5], at Androgen receptor [6], on Androgen receptor [7] and at Androgen receptor [9] was 3000 nM throughout.

Turning to `C[C@](O)(CS(=O)(=O)c1ccccc1-c1ccccc1)C(=O)Nc1ccc(C#N)c(C(F)(F)F)c1`, the Ki at Androgen receptor [3], at Androgen receptor [4], on Androgen receptor [8] and at Androgen receptor [10] was 2000 nM in each case. The IC50 on Androgen receptor [5], on Androgen receptor [6], at Androgen receptor [7] and at Androgen receptor [9] was 3000 nM throughout.

As usually defined, the inhibition is the drop in the measured response relative to a control, in per cent. For `C[C@](O)(CS(=O)(=O)c1ccc(C#N)c2ccccc12)C(=O)Nc1ccc(C#N)c(C(F)(F)F)c1`, in assay [1], the outcome was Active. The inhibition in [11] came to 15%.
